Assay results as given in ChEMBL document CHEMBL4627400, “Discovery of Dihydropyrrolo[1,2-a]pyrazin-3(4H)-one-Based Second-Generation GluN2C- and GluN2D-Selective Positive Allosteric Modulators (PAMs) of the N-Methyl-d-Aspartate (NMDA) Receptor” (J Med Chem, 2020).
pEC50: −log10 of the molar value. In brackets after ≈: the same amount, converted by molar mass.

How the values were obtained:
[1] = molecular target: T1, Glutamate NMDA receptor; Grin1/Grin2b (Rattus norvegicus, UniProt P35439+Q00960); assay: Positive allosteric modulation of recombinant rat GluN1a/GluN2B receptor expressed in Xenopus laevis oocytes assessed as increase in glycine/L-glutamate-induced channel current at 10 to 30 uM by two-electrode voltage clamp method relative to control; assay type: cell-based
T1 sequence (Q00960 whole entry, other chains not shown): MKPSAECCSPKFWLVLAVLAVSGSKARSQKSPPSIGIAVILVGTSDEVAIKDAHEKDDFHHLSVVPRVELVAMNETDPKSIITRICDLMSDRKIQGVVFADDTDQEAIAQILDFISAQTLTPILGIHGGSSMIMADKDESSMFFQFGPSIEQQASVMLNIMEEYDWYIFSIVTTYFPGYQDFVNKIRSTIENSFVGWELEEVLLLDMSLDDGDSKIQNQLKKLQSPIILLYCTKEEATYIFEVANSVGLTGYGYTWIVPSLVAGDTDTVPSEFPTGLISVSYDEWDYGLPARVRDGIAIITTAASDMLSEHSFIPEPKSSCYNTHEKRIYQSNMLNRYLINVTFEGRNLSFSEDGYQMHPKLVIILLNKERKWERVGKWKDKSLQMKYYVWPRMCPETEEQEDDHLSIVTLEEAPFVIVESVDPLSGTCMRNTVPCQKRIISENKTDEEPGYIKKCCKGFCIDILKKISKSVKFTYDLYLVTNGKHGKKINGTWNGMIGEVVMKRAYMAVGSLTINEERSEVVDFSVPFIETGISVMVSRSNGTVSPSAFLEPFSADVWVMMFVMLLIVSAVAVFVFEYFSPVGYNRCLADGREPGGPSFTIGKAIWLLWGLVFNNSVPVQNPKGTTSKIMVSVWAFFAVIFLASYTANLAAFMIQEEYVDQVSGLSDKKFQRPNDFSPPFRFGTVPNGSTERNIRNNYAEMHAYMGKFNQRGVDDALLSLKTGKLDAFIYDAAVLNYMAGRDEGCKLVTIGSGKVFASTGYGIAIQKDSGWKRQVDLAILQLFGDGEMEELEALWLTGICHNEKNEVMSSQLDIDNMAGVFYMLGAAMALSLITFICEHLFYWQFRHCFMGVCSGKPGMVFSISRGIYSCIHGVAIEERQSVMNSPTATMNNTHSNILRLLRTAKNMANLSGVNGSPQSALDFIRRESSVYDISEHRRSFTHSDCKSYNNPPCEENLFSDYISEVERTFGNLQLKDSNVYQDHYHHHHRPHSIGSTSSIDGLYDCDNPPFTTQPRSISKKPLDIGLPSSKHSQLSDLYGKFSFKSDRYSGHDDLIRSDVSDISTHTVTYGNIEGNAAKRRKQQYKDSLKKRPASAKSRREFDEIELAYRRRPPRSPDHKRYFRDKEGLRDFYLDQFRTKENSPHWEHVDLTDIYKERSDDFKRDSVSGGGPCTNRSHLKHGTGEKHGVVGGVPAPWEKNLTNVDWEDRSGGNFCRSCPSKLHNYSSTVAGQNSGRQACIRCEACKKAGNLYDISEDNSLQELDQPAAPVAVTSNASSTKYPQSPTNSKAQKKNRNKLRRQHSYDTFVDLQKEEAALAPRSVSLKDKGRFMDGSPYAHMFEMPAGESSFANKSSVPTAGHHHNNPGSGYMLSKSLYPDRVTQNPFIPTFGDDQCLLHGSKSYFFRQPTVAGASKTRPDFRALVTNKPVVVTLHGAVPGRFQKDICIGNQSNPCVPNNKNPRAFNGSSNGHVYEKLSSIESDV
Summary of the method: (§1)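 TEVC at −40 mV, 23 °C, in 90 NaCl/1 KCl/0.5 BaCl/0.005 EDTA/10 HEPES (mM), pH 7.4. Oocytes expressed rat GluN1/GluN2A or GluN1/GluN2B. […] Some GluN2A oocytes were BAPTA-loaded. 4–17 oocytes from 1–3 frogs.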

[2] = molecular target: T2, Glutamate NMDA receptor; Grin1/Grin2a (Rattus norvegicus, UniProt P35439+Q00959); assay: Positive allosteric modulation of recombinant rat GluN1a/GluN2A receptor expressed in Xenopus laevis oocytes assessed as increase in glycine/L-glutamate-induced channel current at 10 to 30 uM by two-electrode voltage clamp method relative to control; assay type: cell-based; summary of the method: as §1
T2 sequence (Q00959 whole entry, other chains not shown): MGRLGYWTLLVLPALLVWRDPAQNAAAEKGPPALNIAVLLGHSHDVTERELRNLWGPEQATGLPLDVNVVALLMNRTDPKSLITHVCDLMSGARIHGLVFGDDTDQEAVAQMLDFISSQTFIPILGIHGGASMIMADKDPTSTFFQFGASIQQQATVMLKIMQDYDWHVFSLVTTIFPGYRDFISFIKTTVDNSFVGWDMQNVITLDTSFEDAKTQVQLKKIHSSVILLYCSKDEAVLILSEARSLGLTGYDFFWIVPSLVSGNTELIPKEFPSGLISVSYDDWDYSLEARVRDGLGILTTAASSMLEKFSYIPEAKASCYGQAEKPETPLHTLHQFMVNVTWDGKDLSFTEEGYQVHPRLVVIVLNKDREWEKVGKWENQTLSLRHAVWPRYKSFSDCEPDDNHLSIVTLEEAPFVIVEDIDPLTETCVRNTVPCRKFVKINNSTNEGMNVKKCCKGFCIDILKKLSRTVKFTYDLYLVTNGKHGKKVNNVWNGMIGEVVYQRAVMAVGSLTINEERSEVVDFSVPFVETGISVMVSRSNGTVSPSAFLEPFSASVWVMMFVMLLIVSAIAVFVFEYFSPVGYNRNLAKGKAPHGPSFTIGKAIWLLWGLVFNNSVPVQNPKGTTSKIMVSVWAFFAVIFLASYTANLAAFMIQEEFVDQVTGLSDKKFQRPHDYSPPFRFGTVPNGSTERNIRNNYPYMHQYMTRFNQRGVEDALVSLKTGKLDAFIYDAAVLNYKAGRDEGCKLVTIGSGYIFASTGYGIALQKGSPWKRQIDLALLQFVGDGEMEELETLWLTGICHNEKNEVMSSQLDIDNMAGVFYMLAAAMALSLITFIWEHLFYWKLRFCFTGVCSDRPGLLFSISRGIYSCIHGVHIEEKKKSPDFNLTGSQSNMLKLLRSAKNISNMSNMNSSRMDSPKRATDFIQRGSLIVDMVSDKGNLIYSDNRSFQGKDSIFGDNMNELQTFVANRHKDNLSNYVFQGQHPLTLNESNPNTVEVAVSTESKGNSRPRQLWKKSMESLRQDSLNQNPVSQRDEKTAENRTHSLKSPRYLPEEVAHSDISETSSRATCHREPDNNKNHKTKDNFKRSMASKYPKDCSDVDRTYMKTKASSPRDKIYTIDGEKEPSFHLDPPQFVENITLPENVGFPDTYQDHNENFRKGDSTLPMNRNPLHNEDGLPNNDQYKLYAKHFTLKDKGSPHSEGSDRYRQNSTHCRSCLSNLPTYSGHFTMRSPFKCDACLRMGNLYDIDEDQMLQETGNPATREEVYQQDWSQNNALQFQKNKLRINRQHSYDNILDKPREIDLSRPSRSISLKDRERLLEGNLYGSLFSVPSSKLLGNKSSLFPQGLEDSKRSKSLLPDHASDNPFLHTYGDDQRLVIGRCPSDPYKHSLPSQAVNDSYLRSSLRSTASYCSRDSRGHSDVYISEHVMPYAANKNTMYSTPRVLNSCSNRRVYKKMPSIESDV

[3] = molecular target: T3, Ionotropic glutamate receptor NMDA 1/2D (Rattus norvegicus) (UniProt P35439+Q62645); assay: Positive allosteric modulation of recombinant rat GluN1a/GluN2D receptor expressed in Xenopus laevis oocytes assessed as increase in glycine/L-glutamate-induced channel current at 30 uM by two-electrode voltage clamp method relative to control; assay type: cell-based
Summary of the method: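 Oocytes expressing rat GluN1/GluN2C or GluN2D, held at −40 mV in HEPES-buffered Ba2+ solution, pH 7.4, 23 °C. […] Current given as percent of agonist-alone response. […] Doubling concentration is the concentration giving 2-fold response; reported as […] log. 6–19 oocytes from 2–3 frogs.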

[4] = Aqueous solubility of the compound at pH 7.4 after 30 mins by nephelometric analysis; assay type: physicochemical; conditions: buffer
[5] = molecular target: T4, Glutamate NMDA receptor; Grin1/Grin2c (Rattus norvegicus) (UniProt P35439+Q00961); assay: Positive allosteric modulation of recombinant rat GluN1a/GluN2C receptor expressed in Xenopus laevis oocytes assessed as increase in glycine/L-glutamate-induced channel current at 30 uM by two-electrode voltage clamp method relative to control; assay type: cell-based
Summary of the method: (§2)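 Oocytes expressing rat GluN1/GluN2C or GluN2D, held at −40 mV in HEPES-buffered Ba2+ solution, pH 7.4, 23 °C. Current given as percent of agonist-alone response. Doubling concentration is the concentration giving 2-fold response; reported as […] log. 6–19 oocytes from 2–3 frogs.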

[6] = molecular target: Glutamate NMDA receptor; Grin1/Grin2c (Rattus norvegicus, UniProt P35439+Q00961)
[7] = molecular target: Ionotropic glutamate receptor NMDA 1/2D (Rattus norvegicus, UniProt P35439+Q62645)
[8] = molecular target: T4, Glutamate NMDA receptor; Grin1/Grin2c (Rattus norvegicus); assay: Positive allosteric modulation of recombinant rat GluN1a/GluN2C receptor expressed in Xenopus laevis oocytes assessed as increase in glycine/L-glutamate-induced channel current by measuring log of doubling concentration by two-electrode voltage clamp method; assay type: cell-based; summary of the method: as §2
[9] = molecular target: T1, Glutamate NMDA receptor; Grin1/Grin2b; assay: Positive allosteric modulation of recombinant rat GluN1a/GluN2B receptor expressed in Xenopus laevis oocytes assessed as change in 30 to 100 uM glycine/3 uM L-glutamate-induced channel current at 30 uM by two-electrode voltage clamp method (reference value: 79 +/- 1%); assay type: cell-based; conditions: read-out: %max
[10] = molecular target: T2, Glutamate NMDA receptor; Grin1/Grin2a; assay: Positive allosteric modulation of recombinant rat GluN1a/GluN2A receptor expressed in Xenopus laevis oocytes assessed as change in 30 to 100 uM glycine/3 uM L-glutamate-induced channel current at 30 uM by two-electrode voltage clamp method (reference value: 46 +/- 5%); assay type: cell-based
[11] = molecular target: T3, Ionotropic glutamate receptor NMDA 1/2D (Rattus norvegicus); assay: Positive allosteric modulation of recombinant rat GluN1a/GluN2D receptor expressed in Xenopus laevis oocytes assessed as change in […]/0.3 uM L-glutamate-induced channel current at 30 uM by two-electrode voltage clamp method (reference value: 29 +/- 2%); assay type: cell-based
Summary of the method: (§3)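 Oocytes expressing rat GluN1/GluN2C or GluN1/GluN2D, TEVC at −40 mV, pH 7.4, 23 °C. […] 30 μM glycine in all solutions per footnote. Vehicle versus drug compared by paired t-test; mean ± SEM.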

[12] = molecular target: T3, Ionotropic glutamate receptor NMDA 1/2D (Rattus norvegicus); assay: Positive allosteric modulation of recombinant rat GluN1a/GluN2D receptor expressed in Xenopus laevis oocytes assessed as increase in glycine/10 uM L-glutamate-induced channel current at 30 uM in presence of NMDAR antagonist 7-CKA by two-electrode voltage clamp method relative to control; assay type: cell-based
[13] = molecular target: T4, Glutamate NMDA receptor; Grin1/Grin2c (Rattus norvegicus); assay: Positive allosteric modulation of recombinant rat GluN1a/GluN2C receptor expressed in Xenopus laevis oocytes assessed as change in […]/0.3 uM L-glutamate-induced channel current at 30 uM by two-electrode voltage clamp method (reference value: 19 +/- 3%); assay type: cell-based; summary of the method: as §3
[14] = molecular target: T3, Ionotropic glutamate receptor NMDA 1/2D (Rattus norvegicus); assay: Positive allosteric modulation of recombinant rat GluN1a/GluN2D receptor expressed in Xenopus laevis oocytes assessed as increase in 10 uM glycine/L-glutamate-induced channel current at 30 uM in presence of NMDAR antagonist DL-APV by two-electrode voltage clamp method relative to control; assay type: cell-based
Summary of the method: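 GluN1/GluN2D oocytes, TEVC at −40 mV. 30 μM compound applied with 10 μM glycine plus 50 μM DL-APV (glutamate-site antagonist).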

[15] = molecular target: T4, Glutamate NMDA receptor; Grin1/Grin2c (Rattus norvegicus); assay: Positive allosteric modulation of recombinant rat GluN1a/GluN2C receptor expressed in Xenopus laevis oocytes assessed as change in 30 uM glycine/0.5 uM L-glutamate-induced channel current at 30 uM by two-electrode voltage clamp method (reference value: 54 +/- 1%); assay type: cell-based; summary of the method: as §3
[16] = molecular target: T1, Glutamate NMDA receptor; Grin1/Grin2b; assay: Positive allosteric modulation of recombinant rat GluN1a/GluN2B receptor expressed in Xenopus laevis oocytes assessed as change in 30 uM glycine/3 uM L-glutamate-induced channel current at 30 uM by two-electrode voltage clamp method (reference value: 84 +/- 1%); assay type: cell-based; conditions: read-out: %max
[17] = molecular target: T3, Ionotropic glutamate receptor NMDA 1/2D (Rattus norvegicus); assay: Positive allosteric modulation of recombinant rat GluN1a/GluN2D receptor expressed in Xenopus laevis oocytes assessed as change in 30 uM glycine/0.5 uM L-glutamate-induced channel current at 30 uM by two-electrode voltage clamp method (reference value: 54 +/- 1%); assay type: cell-based; summary of the method: as §3
[18] = molecular target: T2, Glutamate NMDA receptor; Grin1/Grin2a; assay: Positive allosteric modulation of recombinant rat GluN1a/GluN2A receptor expressed in Xenopus laevis oocytes assessed as change in 30 uM glycine/3 uM L-glutamate-induced channel current at 30 uM by two-electrode voltage clamp method (reference value: 40 +/- 4%); assay type: cell-based

## COc1ccc(OC[C@@H]2c3cccn3CCN2C(=O)c2cccc(C(F)(F)F)c2)cc1
[1]
  Activity: Not Active
[2]
  Activity: Not Active
[3]
  %max: 98%
[4]
  solubility kinetic at 0.5 h: 58 µM (≈ 25 µg/mL)
[5]
  %max: 99%

## COc1ccc(OC[C@@H]2c3cccn3CC(=O)N2Cc2cccc(C(F)(F)F)c2)cc1
[1]
  Activity: Not Active
[2]
  Activity: Not Active
[3]
  %max: 88%
[4]
  solubility kinetic at 0.5 h: 57 µM (≈ 24.5 µg/mL)
[5]
  %max: 84%

## COc1ccc(OC[C@H]2c3cccn3CC(=O)N2Cc2cccc(C(F)(F)F)c2)cc1
[6]
  pEC50: 6.10
[1]
  Activity: Not Active
[7]
  pEC50: 6.10
[2]
  Activity: Not Active
[3]
  %max: 330%
[4]
  solubility kinetic at 0.5 h: 57 µM (≈ 24.5 µg/mL)
[5]
  %max: 280%

## COc1ccc(OCC2c3ccc(OC)cc3CC(=O)N2CC(F)(F)F)cc1 (centres undefined)
[1]
  Activity: Not Active
[8]
  log(activity): > -4.5
[2]
  Activity: Not Active
[3]
  %max: 160%
[5]
  %max: 330%

## COc1ccc(OCC2c3cccn3CC(=O)N2Cc2cccc(C(F)(F)F)c2)cc1 (centres undefined)
[6]
  pEC50: 5.90
[1]
  Activity: Not Active
[7]
  pEC50: 5.80
[2]
  Activity: Not Active
[3]
  %max: 400%
[4]
  solubility kinetic at 0.5 h: 57 µM (≈ 24.5 µg/mL)
[5]
  %max: 300%

## COc1ccc(OC[C@@H]2c3cccn3CCN2C(=O)c2cccc(Cl)c2)cc1
[1]
  Activity: Not Active
[2]
  Activity: Not Active
[3]
  %max: 99%
[4]
  solubility kinetic at 0.5 h: 36 µM (≈ 14.3 µg/mL)
[5]
  %max: 98%

## COc1ccc(OCC2c3cccn3CCN2C(=O)c2cccc(Cl)c2)cc1 (centres undefined)
[6]
  pEC50: 5.60
[1]
  Activity: Not Active
[7]
  pEC50: 5.50
[2]
  Activity: Not Active
[3]
  %max: 370%
[4]
  solubility kinetic at 0.5 h: 36 µM (≈ 14.3 µg/mL)
[5]
  %max: 370%

## COc1ccc(OC[C@H]2c3cccn3CCN2C(=O)c2cccc(Cl)c2)cc1
[6]
  pEC50: 5.70
[1]
  Activity: Not Active
[7]
  pEC50: 5.70
[2]
  Activity: Not Active
[3]
  %max: 450%
[4]
  solubility kinetic at 0.5 h: 36 µM (≈ 14.3 µg/mL)
[5]
  %max: 410%

## COc1ccc(OCC2c3ccc(OCC(C)C)cc3CC(=O)N2Cc2cccc(Cl)c2)cc1 (centres undefined)
[6]
  pEC50: 6.40
[1]
  Activity: 130%
[7]
  pEC50: 6.20
[2]
  Activity: 130%
[3]
  %max: 370%
[5]
  %max: 280%

## COc1ccc(OC[C@H]2c3cccn3CC(=O)N2Cc2cccc(F)c2)cc1
[6]
  pEC50: 5.50
[9]
  activity at 30 µM: 77%
[10]
  %max: 53%
[11]
  %max: 55%
[7]
  pEC50: 5.50
[12]
  Activity: 0.4%
[13]
  %max: 48%
[14]
  Activity: 2.5%
[3]
  %max: 390%
[4]
  solubility kinetic at 0.5 h: 74 µM (≈ 28.2 µg/mL)
[5]
  %max: 410%

## COc1ccc(OCC2c3cccn3CCN2C(=O)c2cccc(C(F)(F)F)c2)cc1 (centres undefined)
[6]
  pEC50: 5.80
[1]
  Activity: Not Active
[7]
  pEC50: 5.70
[2]
  Activity: Not Active
[3]
  %max: 290%
[4]
  solubility kinetic at 0.5 h: 58 µM (≈ 25 µg/mL)
[5]
  %max: 380%

## COc1ccc(OCC2c3ccc(OC)cc3CC(=O)N2Cc2cccc(Cl)c2)cc1 (centres undefined)
[6]
  pEC50: 5.70
[1]
  Activity: Not Active
[7]
  pEC50: 5.60
[2]
  Activity: Not Active
[3]
  %max: 330%
[5]
  %max: 270%

## COc1ccc(OCC2c3cc(OC)c(OC)cc3CC(=O)N2Cc2cccc(Cl)c2)cc1 (centres undefined)
[6]
  pEC50: 5.30
[1]
  Activity: Not Active
[7]
  pEC50: 5.00
[2]
  Activity: Not Active
[3]
  %max: 340%
[5]
  %max: 270%

## COc1ccc(OC[C@H]2c3cccn3CCN2C(=O)c2cccc(C(F)(F)F)c2)cc1
[6]
  pEC50: 5.90
[1]
  Activity: Not Active
[7]
  pEC50: 5.90
[2]
  Activity: Not Active
[3]
  %max: 540%
[4]
  solubility kinetic at 0.5 h: 58 µM (≈ 25 µg/mL)
[5]
  %max: 460%

## COc1ccc(OCC2c3ccsc3CCN2C(=O)c2cccc(Cl)c2)cc1 (centres undefined)
[6]
  pEC50: 5.40
[1]
  Activity: Not Active
[7]
  pEC50: 5.30
[2]
  Activity: Not Active
[3]
  %max: 340%
[5]
  %max: 330%

## COc1ccc(OCC2c3sccc3CCN2C(=O)c2cccc(Cl)c2)cc1 (centres undefined)
[6]
  pEC50: 5.40
[1]
  Activity: Not Active
[7]
  pEC50: 5.40
[2]
  Activity: Not Active
[3]
  %max: 350%
[4]
  solubility kinetic at 0.5 h: 46 µM (≈ 19 µg/mL)
[5]
  %max: 280%

## COc1ccc(OCC2c3ccccc3CCN2C(=O)c2cccc(Cl)c2)cc1 (centres undefined)
[6]
  pEC50: 5.20
[1]
  Activity: Not Active
[7]
  pEC50: 5.10
[2]
  Activity: Not Active
[3]
  %max: 300%
[5]
  %max: 260%

## COc1ccc(OC[C@@H]2c3cccn3CC(=O)N2Cc2cccc(F)c2)cc1
[15]
  %max: 57%
[1]
  Activity: Not Active
[16]
  activity at 30 µM: 85%
[2]
  Activity: Not Active
[17]
  %max: 72%
[18]
  %max: 45%
[3]
  %max: 88%
[4]
  solubility kinetic at 0.5 h: 74 µM (≈ 28.2 µg/mL)
[5]
  %max: 100%
